# Laboratory results: PMC7781011 (Journal of Inflammation Research, 2020)
# Like-named read-outs stand apart in the source and are kept apart here.
# Tests used:
# [1] = target: T1, human COX-2 (Homo sapiens, UniProt P35354); experiment: Cell-free fluorometric COX-2 assay; assay type: biochemical; settings: up to the tested range of 1 mM
# T1 sequence (P35354 18-604): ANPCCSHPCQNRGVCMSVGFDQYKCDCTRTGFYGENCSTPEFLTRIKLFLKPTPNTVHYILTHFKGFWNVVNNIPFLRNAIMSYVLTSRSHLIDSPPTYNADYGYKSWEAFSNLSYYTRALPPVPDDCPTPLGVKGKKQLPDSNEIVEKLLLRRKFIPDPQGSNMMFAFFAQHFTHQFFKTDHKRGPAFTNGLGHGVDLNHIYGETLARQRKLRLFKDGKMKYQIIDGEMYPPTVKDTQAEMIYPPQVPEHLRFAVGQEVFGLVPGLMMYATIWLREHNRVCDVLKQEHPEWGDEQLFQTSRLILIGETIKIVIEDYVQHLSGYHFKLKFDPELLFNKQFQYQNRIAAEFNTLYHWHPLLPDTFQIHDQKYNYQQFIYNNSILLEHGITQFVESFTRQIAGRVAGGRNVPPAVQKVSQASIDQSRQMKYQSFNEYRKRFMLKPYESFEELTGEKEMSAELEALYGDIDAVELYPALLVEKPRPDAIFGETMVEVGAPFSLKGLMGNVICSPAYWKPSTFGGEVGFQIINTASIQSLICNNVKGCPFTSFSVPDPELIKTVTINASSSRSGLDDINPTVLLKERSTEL
# [2] = target: T2, human 5-LOX (Homo sapiens, UniProt P09917); experiment: Binding assay using isothermal titration calorimetry
# T2 sequence (P09917 1-674): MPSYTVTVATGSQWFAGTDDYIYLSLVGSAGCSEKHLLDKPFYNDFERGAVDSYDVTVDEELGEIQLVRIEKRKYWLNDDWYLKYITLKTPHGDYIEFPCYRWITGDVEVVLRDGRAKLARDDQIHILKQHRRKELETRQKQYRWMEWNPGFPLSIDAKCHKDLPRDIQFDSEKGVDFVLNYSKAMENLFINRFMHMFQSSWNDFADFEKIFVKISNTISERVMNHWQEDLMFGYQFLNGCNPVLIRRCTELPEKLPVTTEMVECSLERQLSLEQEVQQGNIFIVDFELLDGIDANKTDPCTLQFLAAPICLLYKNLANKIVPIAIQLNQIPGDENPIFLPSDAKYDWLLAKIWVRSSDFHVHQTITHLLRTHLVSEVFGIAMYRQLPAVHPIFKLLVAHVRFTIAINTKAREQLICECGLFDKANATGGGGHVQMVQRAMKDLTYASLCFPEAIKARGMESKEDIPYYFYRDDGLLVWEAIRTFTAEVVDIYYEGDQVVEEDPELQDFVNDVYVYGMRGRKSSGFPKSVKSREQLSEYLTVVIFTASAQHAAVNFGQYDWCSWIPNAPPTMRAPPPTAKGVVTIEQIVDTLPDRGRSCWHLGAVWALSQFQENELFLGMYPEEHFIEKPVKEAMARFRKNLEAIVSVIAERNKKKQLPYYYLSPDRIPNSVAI
# Summary of the method: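 Serial injections of test compound (up to 1 mM) into enzyme-containing cell at 1 mM protein, both dissolved in PBS and degassed before use. Titration continued until heat signal approached zero at saturation. Isotherm fitted to obtain dissociation constant KD.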
# [3] = target: T3, rat mPGES-1 (Rattus norvegicus, UniProt Q9JHF3); experiment: Binding assay using isothermal titration calorimetry
# T3 sequence (Q9JHF3 1-153): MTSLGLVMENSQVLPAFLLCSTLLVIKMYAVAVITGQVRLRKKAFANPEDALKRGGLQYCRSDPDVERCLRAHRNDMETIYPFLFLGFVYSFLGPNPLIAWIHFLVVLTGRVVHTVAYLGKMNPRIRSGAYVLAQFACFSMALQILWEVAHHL
# Summary of the method: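 Rat mPGES-1 isolated from vas deferens and seminal vesicles. Compound (up to 1 mM) and protein (1 mM) dissolved in PBS and degassed. Serial compound injections made into enzyme cell. KD derived by fitting the binding isotherm.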
# [4] = target: human COX-1 (Homo sapiens, UniProt P23219); experiment: Circular dichroism, change in secondary structure; settings: CD, Human COX-1, LFA-9 10 µM
# Summary of the method: (§1)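 Native and compound-treated (0.1–10 µM) enzymes in PBS pH 7.4 at final protein 200 µM. CD spectra corrected by subtracting buffer blanks. Percent change in secondary structure (α-helix, β-sheet) calculated with the CAPITO analysis server.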
# [5] = target: T1, human COX-2; experiment: Circular dichroism, change in secondary structure; settings: CD, Human COX-2, LFA-9 10 µM
# Summary of the method: as §1
# [6] = target: T2, human 5-LOX; experiment: Circular dichroism, change in secondary structure; settings: CD
# Summary of the method: as §1
# [7] = system: CD68-positive inflammatory cell infiltration and TNF-α expression in paw tissue; experiment: Immunofluorescence and immunoblot analysis of carrageenan-injected paw tissue; assay type: in vivo; settings: rat, 400 ppm, compared to the untreated control
# Summary of the method: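 Paw tissue: 4-µm FFPE sections, citrate pH 6.0 epitope retrieval (99°C, 30 min). Blocked with serum/BSA 40 min. Alexa700-CD68 (1:50) and TNF-α (1:100) overnight at 4°C, Alexa488 secondary for TNF-α. Confocal imaging, stained cells counted by image analysis. Immunoblot: 20 µg protein, 12% SDS-PAGE, PVDF. CD68 and TNF-α (1:100), HRP secondary, ECL, β-actin loading control.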
# [8] = system: normal colonocytes of rats; experiment: MTT assay; assay type: cell-based, rat; settings: 0.1–100 µM, 24 hours
# Summary of the method: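 Normal rat colonocytes exposed 24 h to compound (0.1–100 µM), then MTT reagent for 2 h at 37°C. Formazan dissolved in DMSO, absorbance read at 570 nm with 620 nm reference. Three independent experiments, expressed as percent viability.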
# human COX-1, sequence (P23219 24-599): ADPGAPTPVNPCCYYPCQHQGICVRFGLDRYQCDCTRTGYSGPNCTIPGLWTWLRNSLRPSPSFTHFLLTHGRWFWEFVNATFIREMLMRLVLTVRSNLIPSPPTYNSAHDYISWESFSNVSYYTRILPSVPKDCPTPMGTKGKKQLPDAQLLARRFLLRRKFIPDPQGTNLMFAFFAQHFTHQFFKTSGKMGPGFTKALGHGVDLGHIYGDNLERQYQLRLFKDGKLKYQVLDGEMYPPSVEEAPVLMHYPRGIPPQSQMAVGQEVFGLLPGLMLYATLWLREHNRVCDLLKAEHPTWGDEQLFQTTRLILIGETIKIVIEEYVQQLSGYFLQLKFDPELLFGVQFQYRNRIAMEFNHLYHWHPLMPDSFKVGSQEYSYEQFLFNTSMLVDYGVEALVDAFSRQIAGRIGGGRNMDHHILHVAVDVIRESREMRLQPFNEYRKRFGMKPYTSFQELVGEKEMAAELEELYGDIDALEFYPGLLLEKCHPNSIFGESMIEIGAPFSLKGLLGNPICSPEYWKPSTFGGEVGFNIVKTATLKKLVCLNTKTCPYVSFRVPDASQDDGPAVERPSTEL
smiles,measurement,setting,value
"CC1(C)Cc2c(-c3ccccc3)c(-c3ccc(Cl)cc3)c(CC(=O)NCC(=O)O)n2C1 [LFA-9, 2-[[2-[2-(4-chlorophenyl)-6,6-dimethyl-1-phenyl-5,7-dihydropyrrolizin-3-yl]acetyl]amino]acetic acid]",inhibition of COX-2 activity,[1],did not show inhibition
same,Kd,[2],18 µM
same,Kd,"[2]; read-out: KD (KD2), ITC, Human 5-LOX, sequential binding sites, second site",210 µM
same,Kd,[3],3.3 µM
same,Change in Secondary Structure,[4],No change in secondary structure
same,Change in Secondary Structure,[5],No change in secondary structure
same,unfolding of α-helix of 5-LOX,"[6]; 5-LOX, LFA-9 at 0.1 µM",8.7%
same,unfolding of β-sheets of 5-LOX,"[6]; 5-LOX, LFA-9 at 0.1 µM",1%
same,Change in Secondary Structure: unfolding in α-helix,"[6]; Human 5-LOX, LFA-9 0.12 µM",8.7%
same,Change in Secondary Structure: unfolding in β-sheets,"[6]; Human 5-LOX, LFA-9 0.12 µM",1%
same,CD68-positive inflammatory cell infiltration in paw tissue,[7],significantly decreased
same,expression of TNF-α in paw tissue,[7],significantly decreased
same,cytotoxicity to normal rat colonic epithelial cells,[8],no cytotoxicity
